The results in this text go back to ChEMBL document CHEMBL3396959, “Structural requirements for TLR7-selective signaling by 9-(4-piperidinylalkyl)-8-oxoadenine derivatives” (Bioorg Med Chem Lett, 2015).

Activity calls are given as the source filed them. The rule behind the calls is not given here.

For orientation: EC50 means the midpoint of the concentration-response curve.

Data set [1] deals with PBMC. Briefly: Reduction in IFNalpha production in primary human PBMC at >10 uM after 24 hrs by ELISA method. The format is functional, cell-based. For orientation: An ELISA detects its analyte on a solid surface through an enzyme-linked reagent.
Data set [2] concerns the target T1, Toll-like receptor 7 (Homo sapiens, UniProt Q9NYK1).
T1 sequence (Q9NYK1 whole entry): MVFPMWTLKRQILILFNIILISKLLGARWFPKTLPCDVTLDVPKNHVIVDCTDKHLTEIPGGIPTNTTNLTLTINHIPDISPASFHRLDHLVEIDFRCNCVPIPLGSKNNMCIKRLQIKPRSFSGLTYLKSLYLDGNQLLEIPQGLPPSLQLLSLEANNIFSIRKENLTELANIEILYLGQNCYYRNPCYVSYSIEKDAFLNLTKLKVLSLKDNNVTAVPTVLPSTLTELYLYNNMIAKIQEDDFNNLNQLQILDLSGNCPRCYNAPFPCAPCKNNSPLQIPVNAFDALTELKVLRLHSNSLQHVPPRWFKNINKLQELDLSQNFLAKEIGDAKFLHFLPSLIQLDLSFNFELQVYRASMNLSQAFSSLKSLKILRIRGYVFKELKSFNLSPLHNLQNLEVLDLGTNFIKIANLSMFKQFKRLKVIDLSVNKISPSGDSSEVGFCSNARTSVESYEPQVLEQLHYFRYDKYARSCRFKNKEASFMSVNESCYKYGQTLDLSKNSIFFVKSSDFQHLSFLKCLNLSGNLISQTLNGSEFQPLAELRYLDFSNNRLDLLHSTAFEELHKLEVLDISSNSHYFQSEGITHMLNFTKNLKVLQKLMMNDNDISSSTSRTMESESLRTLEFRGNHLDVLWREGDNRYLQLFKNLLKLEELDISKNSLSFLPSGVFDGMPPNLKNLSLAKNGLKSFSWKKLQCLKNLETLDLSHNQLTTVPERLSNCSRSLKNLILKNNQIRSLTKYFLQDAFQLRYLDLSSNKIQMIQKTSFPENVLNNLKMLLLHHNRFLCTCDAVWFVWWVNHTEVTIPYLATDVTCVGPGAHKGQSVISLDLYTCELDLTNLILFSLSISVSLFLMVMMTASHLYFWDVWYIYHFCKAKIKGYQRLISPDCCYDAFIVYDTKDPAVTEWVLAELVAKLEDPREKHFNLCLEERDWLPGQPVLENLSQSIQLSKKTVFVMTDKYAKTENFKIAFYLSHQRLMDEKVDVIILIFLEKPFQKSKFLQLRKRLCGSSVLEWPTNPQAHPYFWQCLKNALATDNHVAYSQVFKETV
Kind of data set: Activation of human TLR7 expressed in HEK293 cells after 24 hrs by NFkappaB-mediated SEAP reporter gene assay. The format is cell-based. The gist of the method:
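HEK293 cells stably transfected with hTLR7 or hTLR8 plus an NF-kB-driven SEAP reporter were kept in DMEM/10% FBS with selection antibiotics. Aqueous compound formulations were added for 24 h, and supernatant SEAP was read colorimetrically. Points were run in triplicate and averaged. Activity was scaled to the maximum of a reference agonist set at 100%. EC50 was taken from dose-response curves with 95% CI.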

Data set [3] has as its target T2, Toll-like receptor 8 (Homo sapiens, UniProt Q9NR97).
T2 sequence (Q9NR97 whole entry): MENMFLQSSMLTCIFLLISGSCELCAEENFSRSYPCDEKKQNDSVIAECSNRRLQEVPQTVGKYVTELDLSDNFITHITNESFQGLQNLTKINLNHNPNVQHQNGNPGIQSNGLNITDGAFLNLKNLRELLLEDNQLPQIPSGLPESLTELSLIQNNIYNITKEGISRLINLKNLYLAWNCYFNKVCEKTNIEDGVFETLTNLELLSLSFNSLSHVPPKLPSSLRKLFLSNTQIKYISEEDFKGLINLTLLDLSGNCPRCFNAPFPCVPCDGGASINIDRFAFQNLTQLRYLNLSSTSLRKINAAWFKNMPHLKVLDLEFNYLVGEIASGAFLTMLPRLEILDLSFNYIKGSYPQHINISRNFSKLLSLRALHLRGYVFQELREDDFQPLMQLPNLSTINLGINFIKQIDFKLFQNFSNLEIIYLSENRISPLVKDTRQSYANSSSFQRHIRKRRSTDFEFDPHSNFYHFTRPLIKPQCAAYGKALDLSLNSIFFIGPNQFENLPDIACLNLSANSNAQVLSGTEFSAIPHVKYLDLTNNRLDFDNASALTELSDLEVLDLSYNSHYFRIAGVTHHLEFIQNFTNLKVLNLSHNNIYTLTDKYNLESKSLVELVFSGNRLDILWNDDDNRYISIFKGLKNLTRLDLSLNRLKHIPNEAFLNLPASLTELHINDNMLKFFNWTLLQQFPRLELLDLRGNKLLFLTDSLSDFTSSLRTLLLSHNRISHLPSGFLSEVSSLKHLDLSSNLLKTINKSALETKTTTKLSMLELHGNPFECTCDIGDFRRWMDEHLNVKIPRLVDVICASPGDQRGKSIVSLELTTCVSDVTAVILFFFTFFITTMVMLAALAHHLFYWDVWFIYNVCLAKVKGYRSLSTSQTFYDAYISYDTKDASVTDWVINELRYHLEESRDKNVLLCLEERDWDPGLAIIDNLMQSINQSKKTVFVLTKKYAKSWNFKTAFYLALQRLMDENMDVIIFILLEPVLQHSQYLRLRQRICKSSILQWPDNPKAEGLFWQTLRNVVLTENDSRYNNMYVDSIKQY
Briefly: Activation of human TLR8 expressed in HEK293 cells after 24 hrs by NFkappaB-mediated SEAP reporter gene assay. Type of data set: cell-based. The gist of the method:
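HEK293 cells stably transfected with hTLR7 or hTLR8 plus an NF-kB-driven SEAP reporter were kept in DMEM/10% FBS with selection antibiotics. Aqueous compound formulations were added for 24 h, and supernatant SEAP was read colorimetrically. Points were run in triplicate and averaged.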

Data set [4] has as its system PBMC. Kind of data set: Induction of IFNgamma production in primary human PBMC after 24 hrs by ELISA method. Type of data set: functional, cell-based.
In data set [5] the test system is PBMC. Briefly: Induction of TNFalpha production in primary human PBMC at 0.001 to 10 uM after 24 hrs by ELISA method. Type of data set: functional, cell-based. The gist of the method: (§1)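 Ficoll-isolated healthy-donor PBMCs at 0.5 × 10^6 cells/well in RPMI-1640/10% FBS were stimulated 24 h with aqueous compound. Supernatant TNFa was assayed with a […]. Data are from three donors in triplicate, with SEM shown.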

Data set [6] relates to PBMC. Briefly: Induction of IFNalpha production in primary human PBMC at 0.001 to 10 uM after 24 hrs by ELISA method. The format is functional, cell-based. The gist of the method: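 Fresh healthy-donor PBMCs were isolated by Ficoll and plated at 0.5 × 10^6 cells/well in RPMI-1640/10% FBS with antibiotics. Aqueous compound formulations were added for 24 h across 0.0001–10 µM. Supernatant IFNa was measured by ELISA. Data are from three donors, each run in triplicate, with SEM shown.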

The test system of data set [7] is PBMC. Kind of data set: Induction of TNFalpha production in primary human PBMC after 24 hrs by ELISA method. The format is functional, cell-based. The gist of the method: as §1
Data set [8] in a line: Induction of IL6 expression in human HLA-DR(+), CD11c(+) and CD123(-) expressing mDC after 24 hrs by intracellular cytokine staining method. Type of data set: functional. Set-up: concentration or dose not given beside the values. The gist of the method:
(§2)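 PBMCs were stimulated with aqueous compound for 24 h, with GolgiPlug (10 ng/ml) present for the final 6 h. Cells were washed and surface-stained for lineage markers (mDC HLA-DR+ CD11c+ CD123−; pDC HLA-DR+ CD11c− CD123+). They were then permeabilized with Perm/Fix buffer and stained with fluorochrome-conjugated anti-cytokine antibodies for flow cytometry.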

Data set [9] relates to HEK293. Briefly: Toxicity against human TLR8 expressing HEK293 cells after 24 hrs by live/dead fixable aqua staining method. Type of data set: cell-based. To be noted: hek293, 24 h. The gist of the method:
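HEK293-hTLR8 reporter cells were stimulated with compound for 24 h. Cells were then incubated with Live/Dead fixable Aqua dye for 30 min, washed extensively, and read for viability by flow cytometry.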

The species entered for data set [10] is Homo sapiens. Briefly: Induction of TNFalpha production in human HLA-DR(+), CD11c(-) and CD123(+) expressing pDC after 24 hrs by intracellular cytokine staining method. The format is functional, cell-based. The essentials:
as §2

The species entered for data set [11] is Homo sapiens. Kind of data set: Induction of INFalpha production in human HLA-DR(+), CD11c(+) and CD123(-) expressing mDC after 24 hrs by intracellular cytokine staining method. The format is functional, cell-based. The gist of the method:
as §2

For data set [12], the species on record is Homo sapiens. Kind of data set: Induction of INFalpha production in human HLA-DR(+), CD11c(-) and CD123(+) expressing pDC after 24 hrs by […]. Type of data set: functional.
The species entered for data set [13] is Homo sapiens. Kind of data set: Induction of apoptosis in human HLA-DR(+), CD11c(-) and CD123(+) expressing pDC at 1 nM after 24 hrs by Annexin-V staining method. The format is functional. The gist of the method: (§3)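 PBMCs were stimulated for 24 h with compound at doses of 0.01 nM, 1 nM, 100 nM and 10 µM. Cells were phenotyped into mDC (HLA-DR+ CD11c+ CD123−) and pDC (HLA-DR+ CD11c− CD123+) and stained with Annexin-V to read apoptosis by flow cytometry.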

The species entered for data set [14] is Homo sapiens. Kind of data set: Induction of INFalpha production in human HLA-DR(+), CD11c(-) and CD123(+) expressing pDC after 24 hrs by intracellular cytokine staining method. The format is functional, cell-based. The essentials:
as §2

The species named for data set [15] is Homo sapiens. Briefly: Induction of apoptosis in human HLA-DR(+), CD11c(+) and CD123(-) expressing mDC at 1 nM after 24 hrs by Annexin-V staining method. The format is functional. The gist of the method: as §3
The species entered for data set [16] is Homo sapiens. Kind of data set: Induction of TNFalpha production in human HLA-DR(+), CD11c(+) and CD123(-) expressing mDC after 24 hrs by intracellular cytokine staining method. Type of data set: functional, cell-based. The gist of the method:
as §2

Data set [17] is filed under the species Homo sapiens. Kind of data set: Induction of TNFalpha production in human HLA-DR(+), CD11c(-) and CD123(+) expressing pDC after 24 hrs by […]. The format is functional.
For data set [18], the species on record is Homo sapiens. Briefly: Induction of TNFalpha production in human HLA-DR(+), CD11c(+) and CD123(-) expressing mDC after 24 hrs by intracellular cytokine staining.
For data set [19], the species on record is Homo sapiens. Kind of data set: Induction of INFalpha production in human HLA-DR(+), CD11c(+) and CD123(-) expressing mDC after 24 hrs by […]. Type of data set: functional.

In the case of `CCCCOc1nc(N)c2[nH]c(=O)n(CCCCCCC3CCNCC3)c2n1.Cl`, the inhibition entry in data set [1] was “Dose-dependent effect”. Also, the EC50 came to 0.23 µM in [2] (read-out: EC50) and 29 µM in data set [3] (read-out: EC50). Besides, the outcome in data set [4], in data set [6] and in data set [7] was Active. Also, the figures for the Activity result in [5] and in [8] were “Dose-dependent effect” and 28.5%, respectively.

Consider `CCCCOc1nc(N)c2[nH]c(=O)n(CCCC3CCNCC3)c2n1.Cl`, for which, in [1], the inhibition entry was “Dose-dependent effect”. In addition, the EC50 was 0.62 µM in [2] (read-out: EC50) and 260 µM in data set [3] (read-out: EC50). Besides, the outcome in [4], in data set [6] and in [7] was Active. The Activity entry in data set [5] was “Dose-dependent effect”; in data set [9], “Non-toxic”; in data set [8], 8.27%.

As to `CCCCOc1nc(N)c2[nH]c(=O)n(CCCCCC3CCNCC3)c2n1.Cl`, the Activity result in data set [10], in data set [11], in data set [12], in data set [14], in data set [16] and in [5] was “Dose-dependent effect” in each case. Also, the Activity entry in data set [9] is “Toxic”; in [17], “Dose-dependent effect”; in data set [8], 31.5%; in [18], “Dose-dependent effect”; in data set [19], “Dose-dependent effect”. For the same compound, the result in [13], in [4], in data set [6] and in [7] was Active. In data set [15], the outcome was inactive. Moreover, the inhibition result in data set [1] was “Dose-dependent effect”. Besides, the EC50 in data set [2] (read-out: EC50) came out at 0.1 µM.

With `CCCCOc1nc(N)c2[nH]c(=O)n(CCCCC3CCNCC3)c2n1.Cl`, in data set [1], the inhibition entry was “Dose-dependent effect”. Further, the concentration giving a half-maximal response (EC50) in data set [2] (read-out: EC50) came to 0.15 µM; in data set [3] (read-out: EC50), 131 µM. The result in data set [4], in [6] and in data set [7] was Active. The Activity result is “Dose-dependent effect” in [5], “Toxic” in [9] and 22.3% in data set [8].

Turning to `CCCCOc1nc(N)c2[nH]c(=O)n(C3CCNCC3)c2n1.Cl`, the half-maximal effective concentration (EC50) result in [2] (hek293) and in data set [3] (hek293) was “Not Active” in each case. The outcome in [4], in data set [6] and in data set [7] was inactive.

For the compound `CCCCOc1nc(N)c2[nH]c(=O)n(CCC3CCNCC3)c2n1.Cl`, in [1], the inhibition result was “Dose-dependent effect”. Moreover, the half-maximal effective concentration (EC50) in [2] (read-out: EC50) was determined as 0.15 µM; in [3] (read-out: EC50) it was 231 µM. In addition, the result in data set [4], in data set [6] and in data set [7] was Active. The Activity result in data set [5] is “Dose-dependent effect”; in [9], “Non-toxic”; in data set [8] it was 4.91%.
